Data set [1] is described as follows: Drug degradation in phosphate buffer assessed as H2S release by measuring test compound half life at 40 uM measured every 5 mins in presence of TECP by UV-Vis spectrometry. Format: physicochemical. In a few lines:
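Sulfide release at 37.5 °C: donor (40 mM THF stock) added to pH 7.4 phosphate buffer with 1.0 mM TECP; aliquots taken every 5 min into methylene blue cocktail (zinc acetate, N,N-dimethyl-1,4-phenylenediamine, FeCl3 in HCl), A670 read 15 min later; H2S from Na2S calibration curve; concentration vs time curve; four independent experiments.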

Data set [2] relates to Danio rerio. Nature of the data set: Toxicity in AB zebrafish embryo assessed as pericardial edema at 0.5 uM measured at 96 hrs post fertilization by stereoscopic dissecting light microscopic analysis. The format is organism-based. The settings on record: in vivo. In a few lines:
(§1)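 AB embryos exposed from 4 hpf through 96 hpf to compound or DMF vehicle (1:1000); malformations scored at 96 hpf under stereoscopic dissecting microscope; 100 embryos per group in three replicates; three independent experiments, mean ± SD.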

Data set [3] in a line: (§2) Cytotoxicity against mouse RAW264.7 cells assessed as cell viability at 10 to 100 uM treated for 24 hrs post LPS induction by MTT assay. The format is cell-based. Particulars: RAW264.7 cells, read-out: Activity. The gist of the method:
(§3)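 Macrophages in high-glucose DMEM + 10% heat-inactivated FBS, 2 mM glutamine, 37 °C, 5% CO2; exposed 24 h to 10, 50, 100 μM with or without LPS 1 μg/mL; MTT added 4 h, formazan dissolved in DMSO, A570, expressed as % of control; four independent experiments.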
Background: Tetrazolium dyes change colour on reduction, which living cells bring about.

The species entered for data set [4] is Danio rerio. Kind of data set: Toxicity in AB zebrafish embryo assessed as rate of embryo malformation at 20 uM measured at 96 hrs post fertilization by stereoscopic dissecting light microscopic analysis relative to DMF. The format is organism-based. The settings on record: in vivo. In a few lines:
as §1

In data set [5] the test system is RAW264.7. Kind of data set: Antiinflammatory activity in mouse RAW264.7 cells assessed as increase in LPS-induced IL10 levels at 100 uM incubated for 24 hrs post LPS induction by ELISA relative to control. The format is functional. In a few lines:
(§4)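 LPS (1 μg/mL) for 4 h, then compound at 10, 50, 100 μM for 24 h; cells lysed in RIPA, spun 12,000×g 10 min, protein normalised by BCA to 0.1 mg/mL; target (TNF-α, HO-1, IL-10 or COX-2) quantified by sandwich ELISA kit with mouse-specific polyclonal antibodies; four independent experiments.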
In general terms: ELISA stands for enzyme-linked immunosorbent assay.

The test system of data set [6] is RAW264.7. Nature of the data set: Antiinflammatory activity in mouse RAW264.7 cells assessed as LPS-induced TNFalpha levels at 100 uM incubated for 24 hrs post LPS induction by ELISA relative to control. Format: functional. In a few lines:
as §4

Data set [7] can be described thus: Toxicity in AB zebrafish embryo assessed as percentage of embryos alive at 20 uM measured at 120 hrs post fertilization by dissecting light microscopic analysis relative to DMF. Format: organism-based, Danio rerio. The settings on record: read-out: Activity. In a few lines:
(§5)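 Wild-type AB zebrafish embryos, collected within 1 h of lights-on and washed in E3 medium, were exposed one embryo per well in 200 μL test solution, with plates sealed against evaporation. There were 100 embryos per group, split into three replicate groups. Mortality was recorded at 24–168 hpf. DMF vehicle (1:1000) served as control. Results are mean ± SD of three replicates.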

The species entered for data set [8] is Danio rerio. Kind of data set: Toxicity in AB zebrafish embryo assessed as rate of embryo malformation at 0.5 to 20 uM measured at 96 hrs post fertilization by stereoscopic dissecting light microscopic analysis relative to DMF. Format: organism-based. The settings on record: in vivo. The gist of the method:
as §1

The nature of data set [9]: Toxicity in AB zebrafish embryo assessed as percentage of embryos alive at 10 uM measured at 120 hrs post fertilization by dissecting light microscopic analysis relative to DMF. The format is organism-based, Danio rerio. Particulars: read-out: Activity. In a few lines:
as §5

Data set [10] relates to RAW264.7. The description is as §2. Format: cell-based. Particulars: raw264.7, 24 h, 100 µM. The gist of the method:
as §3

The species entered for data set [11] is Danio rerio. Nature of the data set: Toxicity in AB zebrafish embryo assessed as embryonic spontaneous movement frequencies per minute at 20 uM measured at 24 hrs post fertilization by stereoscopic dissecting light microscopic analysis (reference value: 15.9 /min). Particulars: in vivo. The format is organism-based. In a few lines:
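AB embryos exposed from 4 to 24 hpf to compound (0.5–20 μM) or DMF vehicle (1:1000); ten embryos per group chosen randomly; spontaneous movement recorded under stereoscopic dissecting microscope, frequency per min counted at 24 hpf; three independent experiments, mean ± SD.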

The text below walks through data of ChEMBL document CHEMBL4190227, “Syntheses, toxicities and anti-inflammation of H2S-donors based on non-steroidal anti-inflammatory drugs” (Eur J Med Chem, 2017).

A word on the half-life: it is the time needed for the level to fall by half in the phase considered. As to `CC(C)Cc1ccc(C(C)C(=O)Oc2ccc(C(N)=S)cc2)cc1` (stereo unspecified), in data set [1], the half-life at 40 µM is 20.1 min. The Activity result in the data set with Danio rerio [2] is recorded as “Toxic”; in the data set listed under Danio rerio [4], 5%. Further, the viability at 24 h, up to 100 µM in [3] was in the range of 70 to 110%.
With `CC(=O)Nc1ccc(OC(=O)CCCCC2CCSS2)cc1` (stereo unspecified), the “fold change (FC)” value in the data set on RAW264.7 [5] was 3. Further, the Activity with RAW264.7 [6] was 50%; in the data set filed under Danio rerio [8], 3%; in the data set on RAW264.7 [10] it was “Non-Toxic”; in the data set listed under Danio rerio [11], 12.2 min⁻¹. Moreover, in [7], the survival at 120 h, 20 µM worked out at 41%. The survival at 120 h, 10 µM in data set [9] is 51%.
